What was measured:
Rattus norvegicus [1] = species: Rattus norvegicus; experiment: In vitro ability to relax phenylephrine contracted rat aorta rings; type: functional
[2] = In vitro membrane potential on murine beta-TC3 cells; NA= not active; type: functional, Mus musculus
[3] = In vitro membrane potential on murine beta-TC3 cells; type: functional; settings: Mus musculus
Beta-TC6 [4] = experiment: In vitro inhibition of insulin release from murine beta-TC6 cells; type: functional, cell-based; settings: Mus musculus
Method in brief: (§1)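 βTC6 cells washed twice in NN buffer (pH-buffered Krebs-type saline with HEPES) plus 0.1% BSA, preincubated 60 min, then incubated 3 h with 22 mM glucose, 0.1 mM IBMX and serial compound dilutions. Supernatant insulin measured by competition ELISA against rat insulin standards with peroxidase-labelled insulin and TMB read-out. EC50 (potency) and percentage inhibition (efficacy) derived from curves; at least two experiments.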

Rattus norvegicus [5] = species: Rattus norvegicus; experiment: Concentration required for the inhibition of insulin release from rat islets; type: functional
Method in brief: (§2)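 Rat islets isolated by collagenase digestion and Ficoll gradient (40–13%), cultured overnight in RPMI/10% FCS/11 mM glucose, then 10 islets per well overnight in DMEM/10% FCS/3 mM glucose. Tested as for βTC6: NN buffer with 0.1% BSA, 3 h with 22 mM glucose and compound dilutions, no IBMX; insulin by competition ELISA.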

Beta-TC6 [6] = experiment: Percent efficacy of compound for the in vitro inhibition of insulin release from murine beta-TC6 cells; type: functional, Mus musculus; method in brief: as §1
[7] = In vitro membrane potential on murine betaTC3 cells; NA=not active; type: functional, Mus musculus
Rattus norvegicus [8] = species: Rattus norvegicus; experiment: Compound was evaluated for the inhibition of insulin release from rat islets; type: functional; method in brief: as §2

CCC(C)(C)/N=C(\NC#N)Nc1cccnc1 showed an IC50 (Rattus norvegicus [1]) of 0.25 µM.
In the case of CCC(C)(C)/N=C(\NC#N)Nc1cc(C(F)(F)F)cc(C(F)(F)F)c1, the IC50 [2] is reported as “Not Active” and the IC50 (Rattus norvegicus [1]) is reported as 0.9 µM.
COc1cc(N/C(=N/CCC(C)C)NC#N)cc(C(F)(F)F)c1 showed an IC50 [3] of 13 µM, an IC50 (Beta-TC6 [4]) of 3.9 µM and an IC50 (Rattus norvegicus [5]) of 4.8 µM. For the same compound, the Efficacy (Beta-TC6 [6]) was 79% and the IC50 (Rattus norvegicus [1]) was 79 µM.
With CCC(C)(C)/N=C(\NC#N)Nc1cc(Cl)cc(Cl)c1 the IC50 (Beta-TC6 [4]) was 2.3 µM, the IC50 [7] was “Not Active” and the Efficacy (Beta-TC6 [6]) was 57%. The IC50 (Rattus norvegicus [1]) was 0.3 µM.
For CCC/N=C(\NC#N)Nc1cc(C(F)(F)F)cc(C(F)(F)F)c1, the IC50 [3] was 0.9 µM, the IC50 (Beta-TC6 [4]) was 5 µM and the Efficacy (Beta-TC6 [6]) was 58%. It also gave an IC50 (Rattus norvegicus [1]) of 12.4 µM.
Work on CC(/N=C(\NC#N)Nc1cc(Cl)cc(Cl)c1)C(C)(C)C (configuration not stated) yielded an IC50 [3] of 19 µM, an IC50 (Beta-TC6 [4]) of 26.7 µM and an IC50 (Rattus norvegicus [5]) of 2.2 µM. It also gave an Efficacy (Beta-TC6 [6]) of 86% and an IC50 (Rattus norvegicus [1]) of 0.5 µM.
Compound CCC/N=C(\NC#N)Nc1cc(Cl)cc(Cl)c1 has an IC50 [3] of 36 µM, an IC50 (Beta-TC6 [4]) of 3.7 µM and an Efficacy (Beta-TC6 [6]) of 50%. It also gave an IC50 (Rattus norvegicus [1]) of 31 µM.
In the case of CC(/N=C(\NC#N)Nc1cc(C(F)(F)F)cc(C(F)(F)F)c1)C(C)(C)C (configuration not stated), the IC50 [2] is reported as “Not Active”, the IC50 (Beta-TC6 [4]) is reported as 4.6 µM and the Efficacy (Beta-TC6 [6]) is reported as 78%. The IC50 (Rattus norvegicus [1]) was 8.7 µM.
For CC(C)CC/N=C(\NC#N)Nc1cc(C(F)(F)F)cc(C(F)(F)F)c1, the IC50 [3] was 0.5 µM, the IC50 (Beta-TC6 [4]) was 2 µM and the Efficacy (Beta-TC6 [6]) was 77%. For the same compound, the IC50 (Rattus norvegicus [1]) was 5.6 µM.
In the case of CC(C)CC/N=C(\NC#N)Nc1cc(Cl)cc(Cl)c1, the IC50 [3] is reported as 4 µM, the IC50 (Beta-TC6 [4]) is reported as 0.7 µM and the Efficacy (Beta-TC6 [6]) is reported as 72%. The IC50 (Rattus norvegicus [1]) was 18.7 µM.
CC(/N=C(\NC#N)Nc1cccc(C(F)(F)F)c1)C(C)(C)C (configuration not stated) showed an IC50 [3] greater than 100 µM, an IC50 (Beta-TC6 [4]) greater than 100 µM and an Efficacy (Beta-TC6 [6]) of 29%. For the same compound, the IC50 (Rattus norvegicus [1]) was 88 µM.
In the case of CC1=Nc2ccc(Cl)cc2S(=O)(=O)N1 [DIAZOXIDE], the IC50 [3] is reported as 77.4 µM, the IC50 (Beta-TC6 [4]) is reported as 22.4 µM and the Efficacy (Beta-TC6 [6]) is reported as 23%. It also gave an IC50 (Rattus norvegicus [1]) of 11.5 µM and an IC50 (Rattus norvegicus [8]) of 6.1 µM.
CC(N/C(=N\C#N)Nc1ccncc1)C(C)(C)C (configuration not stated) [PINACIDIL ANHYDROUS] gave an IC50 (Rattus norvegicus [1]) of 1.5 µM.

Source: ChEMBL document CHEMBL1134126, “Phenylcyanoguanidines as inhibitors of glucose-induced insulin secretion from beta cells” (Bioorg Med Chem Lett, 2001)
